# Results: ChEMBL document CHEMBL4373674, “Structural modification of azolylacryloyl derivatives yields a novel class of covalent modifiers of hemoglobin as potential antisickling agents” (Medchemcomm, 2019)
# Calls of active or inactive are those of the source. The rule behind the calls is not given here.
# Experiments:
# [1] = target: T1, Hemoglobin HbA (Homo sapiens) (UniProt P69905+P68871); assay: Binding affinity to hemoglobin in whole blood (unknown origin) incubated for 2 hrs; type: tissue-based
# T1 sequence (P68871 2-147 partner limits assumed): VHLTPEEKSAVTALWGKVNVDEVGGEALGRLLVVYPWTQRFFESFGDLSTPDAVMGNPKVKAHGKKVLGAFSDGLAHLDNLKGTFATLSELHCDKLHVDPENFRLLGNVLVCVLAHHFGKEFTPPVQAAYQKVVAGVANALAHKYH
# T1 sequence (P69905 2-142 limits assumed): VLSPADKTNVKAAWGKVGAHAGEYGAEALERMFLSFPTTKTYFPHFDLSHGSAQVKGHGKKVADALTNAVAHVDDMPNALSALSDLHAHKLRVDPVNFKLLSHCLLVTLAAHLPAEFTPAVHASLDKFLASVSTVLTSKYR
# Method in brief: (§1)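 Normal human whole blood at 20% hematocrit was incubated with compound (1 mM and 2 mM final) for 2 h at 37 °C. Hb–O2 affinity was then measured from oxygen equilibrium curves. Runs were done at least in triplicate.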
# [2] = target: T1, Hemoglobin HbA (Homo sapiens); assay: Binding affinity to hemoglobin in whole blood (unknown origin) at 1 mM incubated for 2 hrs relative to control; type: tissue-based; method in brief: as §1
# [3] = Drug reactivity against cysteine in PBS buffer assessed as assessed as cysteine-compound adduct formation at 2 mM incubated for 3 hrs by UPLC-MS analysis relative to control
# Erythrocyte = assay: Anti-sickling activity in RBC derived from patient homozygous SS at 2 mM […] by microscopic analysis relative to control; type: functional, Homo sapiens
# [4] = target: T1, Hemoglobin HbA (Homo sapiens); assay: Drug reactivity against betacys93 in hemoglobin (unknown origin) assessed as betacys93-compound adduct formation at 2 mM incubated for 2 hrs by UPLC-MS analysis relative to control; type: protein-complex assay; details: in the assay text read “by DTNB disulfide exchange assay” for “by UPLC-MS analysis”
# Method in brief: (§2)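 Hb (50 µM in PBS) was reacted with 2 mM compound (final) at room temperature for 2 h or 16 h. Hb was recovered by centrifugation and 10 kDa ultrafiltration, then washed. Samples were incubated in 0.1 M potassium phosphate pH 8.0 with DTNB for 1 h at 25 °C. Hb content was taken from A576 and free thiol from 2-nitrobenzoate at A412 (ε 14 150 M-1 cm-1). Values are the mean of quadruplicates ± SD. % adduct = 100 − available SH from two βCys93.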
# [5] = target: T1, Hemoglobin HbA (Homo sapiens); assay: Drug reactivity against betacys93 in hemoglobin (unknown origin) assessed as betacys93-compound adduct formation at 2 mM incubated for 16 hrs by UPLC-MS analysis relative to control; type: protein-complex assay; details: in the assay text read “by DTNB disulfide exchange assay” for “by UPLC-MS analysis”; method in brief: as §2
# [6] = target: T1, Hemoglobin HbA (Homo sapiens); assay: Binding affinity to hemoglobin in whole blood (unknown origin) at 2 mM incubated for 2 hrs relative to control; type: tissue-based; method in brief: as §1
# [7] = target: T1, Hemoglobin HbA (Homo sapiens); assay: Drug reactivity against betacys93 in hemoglobin (unknown origin) assessed as free SH in betacys93 at 2 mM incubated for 16 hrs by UPLC-MS analysis relative to control; type: protein-complex assay; details: in the assay text read “by DTNB disulfide exchange assay” for “by UPLC-MS analysis”; method in brief: as §2
# [8] = Drug reactivity against cysteine in PBS buffer at 2 mM incubated for 3 hrs by UPLC-MS analysis relative to control
# [9] = Acute toxicity in Swiss albino mouse assessed as mortality at 5000 mg/kg, po via gavage measured after 24 hrs by OECD 423 guideline based method; type: organism-based; details: in vivo
# Method in brief: (§3)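 Male and female Swiss albino mice (22–27 g, 8–10 weeks) were held at about 23 °C on a 12 h light/dark cycle with free food and water. Dosing was a single oral gavage of a 10% suspension in water with 0.5% Tween 80. Groups of n = 3 received 2000 mg/kg (days 1 and 2) or 5000 mg/kg (day 3). Toxic signs and mortality were watched for 24 h.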
# [10] = Acute toxicity in Swiss albino mouse assessed as mortality at 2000 mg/kg, po via gavage measured after 24 hrs by OECD 423 guideline based method; type: organism-based; details: in vivo; method in brief: as §3
# [11] = target: T1, Hemoglobin HbA (Homo sapiens); assay: Binding affinity to hemoglobin in whole blood (unknown origin) at 2 mM incubated for 24 hrs; type: tissue-based
# Method in brief: (§4)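 Normal whole blood was incubated with 2 mM compound at 37 °C for up to 24 h. Aliquots taken at 1, 2, 4, 8 and 24 h were assessed by oxygen equilibrium curves, with DMSO as vehicle control.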
# [12] = target: T1, Hemoglobin HbA (Homo sapiens); assay: Binding affinity to hemoglobin in whole blood (unknown origin) at 2 mM incubated for 8 hrs; type: tissue-based; method in brief: as §4
Structure (SMILES),Activity [1],Activity [2] [%],Activity [3] [%],Activity [4] [%],Activity [5] [%],Activity [6] [%],Activity [7] [%],Activity [8] [%],Activity [11],Activity [12],Activity (Erythrocyte) [%],Activity [9],Activity [10]
COc1ccc(C(=O)/C=C/c2ncc[nH]2)cc1,Active,8.2,77,11,37,11.8,63,23,Active,,9,Toxic,Non-Toxic
O=C(/C=C/c1ncc[nH]1)c1ccccc1,Active,7,19.6,10,21,11.3,79,80.4,Active,,7,,
COc1ccc(C(=O)/C=C/c2ncc[nH]2)cc1OC,Active,6.5,53.7,9,20,6.5,80,46.3,,Active,5,,

# More lines, main results first:
Activity [1],Activity [2] [%],Activity [3] [%],Activity [4] [%],Activity [5] [%],Activity [6] [%],Activity [7] [%],Activity [8] [%],Activity [11],Activity [12],Structure (SMILES),Activity (Erythrocyte) [%],Activity [9],Activity [10]
Active,1.9,,11,30,4.5,70,,,Active,O=C(O)CCCOc1ccc(C(=O)/C=C/c2ncc[nH]2)cc1Cl,2,,
Active,9.9,54.9,,,15.2,,45.1,Active,,O=C(/C=C/c1ncc[nH]1)c1ccc(OC2CCCCO2)cc1 (configuration not stated),7,,
